Measurements as given in ChEMBL document CHEMBL1132324, “Structure-activity relationships in 1,4-benzodioxan-related compounds. 6. Role of the dioxane unit on selectivity for alpha(1)-adrenoreceptor subtypes” (J Med Chem, 1999).

What was measured:
[1] = target: T1, Adrenergic receptor alpha-2 (Rattus norvegicus) (UniProt P22086+P19328+P22909); assay: The binding affinity was evaluated on Alpha-2 adrenergic receptor expressed in rat cortex by using [3H]rauwolscine as radioligand.
Outline: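 Male Sprague-Dawley rat cerebral cortex membranes, washed in Tris-HCl pH 7.4 and resuspended with 10 μM pargyline and 0.1% ascorbic acid. Incubated 30 min at 25 °C with 0.5–1.5 nM [3H]rauwolscine. Nonspecific binding with 10 μM phentolamine. Filtration on PEI-treated filters. Ki by Cheng-Prusoff. 2–3 experiments in triplicate.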

[2] = target: T2, Alpha-1A adrenergic receptor (Homo sapiens) (UniProt P35348); assay: The binding affinity was evaluated on cloned human alpha-1A adrenergic receptor expressed in chinese hamster ovary(CHO) cells by using [3H]prazosin as radioligand.; format: cell-based
T2 sequence (whole entry): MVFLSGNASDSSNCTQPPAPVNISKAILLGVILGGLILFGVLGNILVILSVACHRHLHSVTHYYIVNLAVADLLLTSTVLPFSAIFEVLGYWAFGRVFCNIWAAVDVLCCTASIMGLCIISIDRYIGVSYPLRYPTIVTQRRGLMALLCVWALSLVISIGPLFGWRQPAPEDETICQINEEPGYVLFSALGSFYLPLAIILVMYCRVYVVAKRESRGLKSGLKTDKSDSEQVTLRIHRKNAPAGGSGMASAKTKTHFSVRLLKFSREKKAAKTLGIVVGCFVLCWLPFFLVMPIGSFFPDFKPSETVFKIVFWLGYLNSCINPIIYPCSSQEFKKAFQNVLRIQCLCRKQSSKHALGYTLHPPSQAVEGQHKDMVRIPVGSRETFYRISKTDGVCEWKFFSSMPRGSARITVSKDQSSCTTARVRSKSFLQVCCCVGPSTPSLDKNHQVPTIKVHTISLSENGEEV
Outline: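 Membranes (30 μg protein) from CHO cells stably expressing each human α1 subtype, in 50 mM Tris-HCl pH 7.4. Incubated with 0.1–0.4 nM [3H]prazosin for 30 min at 25 °C, competitor 1 pM–10 μM. Nonspecific binding with 10 μM phentolamine. Ki by Cheng-Prusoff. 2–3 experiments in triplicate.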

[3] = target: T1, Adrenergic receptor alpha-2 (Rattus norvegicus); assay: The binding affinity was evaluated on alpha-2 adrenergic receptor expressed in rat cortex by using [3H]rauwolscine as radioligand.
Outline: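 Male Sprague-Dawley rat cerebral cortex membranes, washed in Tris-HCl pH 7.4 and held in buffer with 10 μM pargiline and 0.1% ascorbic acid. Incubated 30 min at 25 °C with 0.5-1.5 nM [3H]rauwolscine; nonspecific binding with 10 μM phentolamine. Filtration, scintillation counting. Ki from Cheng-Prusoff; 2-3 experiments in triplicate.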

pKi [1] | pKi [2] | pKi [3] | Compound
< 6 | – | – | COc1cccc(OC)c1OCCNCC1Oc2ccccc2CC1c1ccccc1 (stereo in doubt; 7)
– | 9.22 | < 6 | COc1cccc(OC)c1OCCNCC1C(=O)c2ccccc2OC1c1ccccc1 (stereo not drawn)
